Assay outcomes from PubChem.
This is a sample that favours compounds with a hit; in the whole collection about 1.9% have one here.
UBC9 SUMO inh = inhibitors of in vitro SUMOylation cascade, primary screen, biochemical, HTRF, uHTS; inhibition, % at 35 µM; 290,000 tested, 0.36% active; SUMO-conjugating enzyme UBC9 (Homo sapiens), P63279; HTRF SUMOylation assay, SAE1/SAE2 + UBC9; in the data active means inhibition above about 50%, passing the limit was not always enough; inconclusive means no clear call, values can overlap the other calls
Target sequence (P63279 whole entry, looked up): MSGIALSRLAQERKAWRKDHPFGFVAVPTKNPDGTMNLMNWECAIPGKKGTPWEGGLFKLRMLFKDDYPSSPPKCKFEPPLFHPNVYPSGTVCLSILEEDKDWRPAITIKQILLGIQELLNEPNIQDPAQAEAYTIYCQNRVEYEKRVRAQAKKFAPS
LMPTP inh = LMPTP phosphatase inhibitors, primary screen, biochemical, fluorescence intensity, uHTS | inhibition, % at 20 µM | recombinant LMPTP-A, OMFP fluorogenic substrate | 360,000 tested, 0.22% active | AID 651560, 2012;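 active means compounds that cut the enzyme signal by at least half of the control window in the single-dose screen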;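 further: plate controls were DMSO wells with enzyme plus substrate for no effect and substrate without enzyme for full effect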
Target sequence (P24666 whole entry, looked up): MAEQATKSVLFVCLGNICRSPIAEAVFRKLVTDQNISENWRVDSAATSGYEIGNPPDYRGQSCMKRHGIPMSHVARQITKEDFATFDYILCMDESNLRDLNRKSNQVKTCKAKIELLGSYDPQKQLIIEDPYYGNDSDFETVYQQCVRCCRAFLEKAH
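Assay system: LMPTP-A, protein tyrosine phosphatase of low molecular weight / Medium: pH 6.0 Bis-Tris buffer with DTT and Triton X-100 / Schedule: 50 min enzyme reaction at room temperature, protected from light / Measured by: endpoint fluorescence intensity from OMFP dephosphorylation / Read-out basis: % inhibition relative to no-enzyme and uninhibited control wells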
SUMO1 PPI mod = modulators of SUMO1 protein-protein interactions, primary screen, biochemical, uHTS. SUMO1 binding to a labelled peptide, TR-FRET, 1 h. AID 602429, 2012. 360,000 tested, 0.33% active. inhibition, % at 20 µM. Small ubiquitin-related modifier 1 (Homo sapiens), P63165; in the data active means inhibition above about 37%
Target sequence (P63165 whole entry, looked up): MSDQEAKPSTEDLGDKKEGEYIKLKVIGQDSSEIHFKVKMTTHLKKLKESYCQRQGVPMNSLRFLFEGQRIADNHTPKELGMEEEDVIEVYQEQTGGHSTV
STEP inh = STEP phosphatase inhibitors, primary screen, biochemical, fluorescence intensity, uHTS; recombinant STEP, OMFP fluorogenic substrate; 360,000 tested, 0.25% active; inhibition, % at 20 µM;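 active means inhibition at 20 µM, scaled per plate between control wells, above about 37%, limit read from the data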;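 further: 0% = DMSO with enzyme and substrate and 100% = substrate only without enzyme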
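Assay system: isolated STEP enzyme. Buffer or medium: pH 6.0 Bis-Tris with DTT and Tween 20. Also added: fluorogenic phosphatase substrate OMFP at 25 µM final. Dosing: 20 µM, 1% DMSO. Timing: 20 min reaction, room temperature, in the dark. Measured by: fluorescence intensity, excitation 480 nm, emission 540 nm. Evaluation: normalized % inhibition.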
Scp1 inh = Scp-1 phosphatase inhibitors, primary screen, biochemical, colorimetric, uHTS; 340,000 tested, 0.88% active; AID 493091, 2011; Recombinant Scp1, phosphopeptide, malachite green phosphate absorbance; inhibition, % at 20 µM;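 active means inhibition above about 50% at 20 µM, limit read from the data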;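 further: plate controls were DMSO wells with enzyme for no effect and wells lacking enzyme for full effect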
Target sequence (Q9GZU7 76-261 limits assumed): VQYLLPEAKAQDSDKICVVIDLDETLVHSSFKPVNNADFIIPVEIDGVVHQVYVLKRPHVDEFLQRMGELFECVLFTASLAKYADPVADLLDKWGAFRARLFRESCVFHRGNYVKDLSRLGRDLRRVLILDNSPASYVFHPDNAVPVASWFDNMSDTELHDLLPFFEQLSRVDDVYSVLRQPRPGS
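Test system: SCP-1 phosphatase catalytic domain, residues 76-261 | Compound dosing: One concentration, 20 µM, with 1.0% DMSO | Schedule: 45 min room-temperature reaction, 5 min colour, 30 min stabiliser | Detection: Absorbance at 630 nm | Read-out basis: % inhibition of SCP-1 phosphate liberation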
DNMT1 inh = human DNMT1 methyltransferase inhibitors, primary screen, biochemical, molecular beacon, fluorescence, HinP1I cleavage, uHTS; 360,000 tested, 0.83% active; inhibition (reported as % activation of signal), % at 10 µM; DNA (cytosine-5)-methyltransferase 1 (Homo sapiens), P26358; in the data active means inhibition above about 50%
Beacon interf DR = spectral interference with molecular beacon fluorescence, dose response, artefact control for DNMT1 inhibitor project, biochemical, fluorescent molecular beacon; shares compounds with DNMT1 inh; spectral interference counter-screen; IC50, µM; 200 tested, under 10 active; AID 602382, 2012; call rule not given here
DNMT1 inh conf = DNMT1 methyltransferase inhibitor retest, confirmation, biochemical, molecular beacon, fluorescence, single concentration; shares compounds with DNMT1 inh; DNMT1 molecular beacon HinP1I cleavage; inhibition, % at 10 µM; 2,300 tested, 8% active; AID 602385, 2012;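 active means average inhibition of at least 30% in the single-concentration confirmation test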
DNMT1 interf = beacon fluorescence artifact counter-screen; DNMT1 molecular beacon spectral interference counterscreen, fluorescence 485/520; 2,300 tested, 1% active; shares compounds with DNMT1 inh; activation (fluorescence interference), % at 10 µM;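 active means activation of at least 30% at 10 µM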;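 further: DNMT1 catalytic domain with a HinP1I cleavage step and a FAM/dabcyl DNA beacon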
An asterisk follows results filed as active; ? = inconclusive; . = not tested or not shown.

SMILES | UBC9 SUMO inh | LMPTP inh | SUMO1 PPI mod | STEP inh | Scp1 inh | DNMT1 inh | DNMT1 inh conf | DNMT1 interf | others
CCn1ccnc1CN(C)Cc1cn(-c2ccc(C)cc2)nc1-c1ccc(F)cc1 | 7 | 2 | -1 | 3 | -4 | 60* | 2 | 6
CC1CCCCC1NC(=O)COC(=O)c1c2c(nc3ccccc13)/C(=C/c1ccco1)CC2 (stereo not drawn) | 65* | 39 | 28 | 5 | 68* | 95* | 3 | -7
C[C@@H]1CN([C@@H](C)CO)C(=O)c2cccc(NS(C)(=O)=O)c2O[C@H]1CN(C)Cc1ccc(C(=O)O)cc1 | . | -1 | -3 | 3 | -8 | 0 | . | .
CNc1cncc(-c2cccc(NS(C)(=O)=O)c2)n1 | . | -2 | -10 | -4 | . | -1 | . | .
CCCC(C)c1oc(=O)cc(O)c1C (stereo not drawn) | . | -2 | 9 | 2 | -4 | 7 | . | .
O=C(N/N=C/c1ccc(F)cc1)c1cc(-c2ccco2)nc2ccccc12 | . | 61* | 12 | 16 | 81* | 105* | 48* | -1 | Beacon interf DR=>99
Cc1cccc(NC(=S)N(C)C)c1C | 10 | -1 | -3 | -3 | -11 | 3 | . | .
Cc1cc(=O)oc2c3c(cc(OCC(=O)NC(Cc4ccc(Cl)cc4)C(=O)O)c12)OC(C)(C)CC3 (stereo not drawn) | 36 | -1 | 15 | -2 | 4 | 98* | 1 | 0
Cc1cc(C)nc(NC(=O)/C=C/c2ccccc2Cl)n1 | 19 | 0 | -10 | 0 | -1 | 1 | . | .
CC1COC(=O)C(NNc2ccc(Cl)c(Cl)c2)=N1 (stereo not drawn) | 4 | 1 | 3 | -2 | 3 | 3 | . | .
COCCSc1ccccc1C(=O)N1CCCC(C)C1 (stereo not drawn) | 16 | 0 | 6 | 0 | -11 | 85* | 0 | 3
Cc1cccc(/C=C/C(=O)c2cc(Br)ccc(=O)c2O)c1 | 18 | 32 | 13 | 10 | -3 | 93* | 10 | 4
Cc1cc(NC(=O)c2ccco2)c(=O)n(Cc2cccc(C(F)(F)F)c2)c1 | 2 | 1 | -8 | 0 | -6 | 66* | 3 | 5
CCS(=O)(=O)C1=NN2C(=N)/C(=C\c3ccc(SCc4ccco4)o3)C(=O)N=C2S1 | 62* | 42 | 50* | 14 | 77* | 99* | 50* | 1 | Beacon interf DR=>99
CCN(CC(O)Cn1c2ccccc2c2ccccc21)S(=O)(=O)c1ccc(C)cc1 (stereo not drawn) | -13 | 4 | 0 | 0 | -8 | -14 | . | .
O=C(Nc1ccc(N2CCCC2)cc1)c1ccc(Br)o1 | 38 | 43 | -7 | 4 | -3 | 81* | 2 | -1
O=C(O)Cc1c[nH]c2cccc(O)c12 | ? | 4 | -2 | 3 | 31 | 74* | 36* | -2 | Beacon interf DR=>99
CC(=O)Nc1ccc(CN2CCCC(C(=O)c3ccc(C(F)(F)F)cc3)C2)cc1 (stereo not drawn) | 12 | -1 | 2 | 0 | 1 | 3 | . | .
CC(=O)OCCn1c2nc(=O)[nH]c(=O)c-2nc2cc(C)c(C)cc21 | 60* | -20 | -63 | -201 | 1 | 192* | 140* | 134*
CC1(C)OC2CC3C4CC=C5CC(O)CCC5(C)C4CCC3(C)C2(C(=O)CO)O1 (stereo not drawn) | . | 4 | -3 | 0 | -4 | 67* | 2 | 4
O=C(Nc1cc(Cl)ccc1Cl)Nn1cnnc1 | -3 | -2 | 5 | 0 | -6 | 0 | . | .
CC(C)NC(=O)CC(=O)NN=C1CCCCC1 | -2 | -2 | 0 | 2 | -4 | 2 | . | .
O=C(CSc1nnc(SCc2ccccc2)s1)N/N=C/C=C\c1ccco1 | 71 | 28 | 13 | 3 | 82* | 88* | 9 | -1
Cc1nnc(NC(=O)c2cc(-c3ccco3)nc3ccccc23)s1 | . | 27 | 25 | 21 | . | 96* | 18 | 1
Cc1ccc(C(=O)OCc2nc3ccsc3c(=O)[nH]2)o1 | . | -2 | 1 | 1 | 11 | 6 | . | .
SMILES | UBC9 SUMO inh | LMPTP inh | SUMO1 PPI mod | STEP inh | Scp1 inh | DNMT1 inh | DNMT1 inh conf | DNMT1 interf | others
COc1ccc(Oc2c(OC)cc(NCc3ccc(CN)cc3)c3ncccc23)cc1 | . | 24 | 22 | 4 | . | 95* | 33* | -5 | Beacon interf DR=>99
O=C(NC(c1ccccc1)c1cnccn1)C1CCN(CCOc2ccc(Cl)cc2Cl)CC1 (stereo not drawn) | . | 0 | 0 | -1 | . | 2 | . | .
O=C(O)CN1C(=O)/C(=C\c2cc(Br)ccc2OCc2ccc(Cl)cc2)SC1=S | 36 | 14 | 61* | 16 | -7 | 61* | 56* | -9 | Beacon interf DR=>99
CCc1nnc(NS(=O)(=O)c2ccc(NC(=S)NC(=O)/C=C/c3ccc(C(C)C)cc3)cc2)s1 | 28 | 4 | 27 | 0 | -10 | 62* | 33* | -4 | Beacon interf DR=>99
COc1ccc(-c2cc(C(=O)Nc3cc(C)ccc3O)no2)cc1 | 14 | -5 | -1 | 0 | -7 | 3 | . | .
CCOC(=O)c1sc(NC(=O)/C=C/c2c(F)cccc2Cl)nc1C | 12 | 7 | 1 | 0 | -5 | 60* | 0 | -2
FC(F)(F)c1cnc(C(c2ccccn2)c2ncn[nH]2)c(Cl)c1 (stereo not drawn) | -6 | -1 | -2 | 1 | -5 | -4 | . | .
CC(C)(C)NC(=O)Cc1ccc(S(=O)(=O)N2CCCC2)s1 | 16 | -2 | -1 | 8 | 9 | 72* | 3 | -1
O=C(N=Nc1c(O)[nH]c2ccccc12)c1ccccc1NS(=O)(=O)c1cccs1 | 9 | 1 | -1 | 1 | -6 | -2 | . | .
COc1cc(/C=C(\C#N)C(=O)NCc2ccccc2)ccc1OCc1ccc(C(=O)O)cc1 | 14 | 0 | -10 | -1 | 2 | 0 | . | .
C=CCc1ccc(OCCOCCOc2cccc3cccnc23)c(OC)c1 | -18 | 0 | -5 | -1 | -2 | 1 | . | .
Cc1ccc(-c2[nH]ncc2/C=N/n2c(COc3ccccc3C)nc3ccccc3c2=O)cc1 | -18 | 0 | 2 | 3 | -4 | 70* | 0 | -2
COc1ccccc1CNC(=O)c1cc(S(=O)(=O)N2CCCCC2)c[nH]1 | -3 | 0 | 0 | -3 | -6 | 0 | . | .
